Source: PubChem
The list is not random: actives were taken first. Their share in the collection is about 2.4%.
CSN deneddyl inh – blocks human CSN-mediated cullin deneddylation. inhibition, % at 12.5 µM. Q92905. Purified CSN, SCF-Nedd8-OG deneddylation, fluorescence polarization. hit rate 0.38% among 360,000. AID 651999;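 active = pattern-corrected inhibition above about 35%, with an unprinted fluorescence ratio check between 0.5 and 1.5, limit read from the data, passing the limit was not always enough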
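Detection – fluorescence polarization · System – HEK293T-derived human Csn5 enzyme · Controls – substrate-only high control, full reaction low control · Timing – 90 min, room temperature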
HNF4A DNA FP – change in binding of human HNF4 alpha to DNA | hit rate 0.3% among 360,000 | HNF4a-FITC DNA binding, fluorescence polarization, 1 h | AID 1224865 | activity change, % at 10 µM; in the data active = activity change above about 30%, passing the limit was not always enough
TPT1 inh – blocks Candida albicans tRNA 2'-phosphotransferase. recombinant caTPT1, FP RNA substrate dephosphorylation. inhibition, % at 5 µM. hit rate 0.81% among 300,000;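 active = inhibition above the mean of all tested compounds plus 3 SD, set per screening campaign, cut at about 24% in these data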
Rin1 Abl inh – human Rin1-Abl interaction inhibition; P00519+Q13671; TR-FRET Rin1/Abl binding, biochemical; inhibition, % at 7.35 µM; hit rate 0.4% among 360,000; in the data active = inhibition above about 5%, passing the limit was not always enough
Neddyl block – cullin neddylation inhibition; TR-FRET cullin neddylation, biochemical; hit rate 0.58% among 360,000; inhibition, % at 25 µM; P61081+Q13564; in the data active = inhibition above about 36%
Target sequence (P61081 whole entry, looked up): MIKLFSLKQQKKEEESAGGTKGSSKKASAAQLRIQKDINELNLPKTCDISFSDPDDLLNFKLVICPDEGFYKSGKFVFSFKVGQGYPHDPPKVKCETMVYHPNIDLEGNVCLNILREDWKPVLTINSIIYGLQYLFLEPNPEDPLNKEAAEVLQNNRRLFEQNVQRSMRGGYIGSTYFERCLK
Target sequence (Q13564 whole entry, looked up): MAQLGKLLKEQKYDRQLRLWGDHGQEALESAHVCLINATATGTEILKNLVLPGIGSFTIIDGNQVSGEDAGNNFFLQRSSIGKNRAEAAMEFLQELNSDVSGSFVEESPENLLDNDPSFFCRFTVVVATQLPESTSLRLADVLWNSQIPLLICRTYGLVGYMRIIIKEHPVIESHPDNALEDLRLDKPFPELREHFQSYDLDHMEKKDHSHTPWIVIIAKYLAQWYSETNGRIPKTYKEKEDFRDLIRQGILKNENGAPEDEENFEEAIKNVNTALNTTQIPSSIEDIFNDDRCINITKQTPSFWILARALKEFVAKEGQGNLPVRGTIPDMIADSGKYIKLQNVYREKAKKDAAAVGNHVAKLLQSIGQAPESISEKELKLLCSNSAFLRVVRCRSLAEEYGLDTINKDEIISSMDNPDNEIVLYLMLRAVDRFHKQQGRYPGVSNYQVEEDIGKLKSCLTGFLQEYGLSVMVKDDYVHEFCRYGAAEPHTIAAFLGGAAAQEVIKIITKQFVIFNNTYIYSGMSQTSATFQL
Rpn11 inh – blocks the human proteasome subunit Rpn11 | O00487 | human 26S proteasome, Ub4-pepOG fluorescence polarization; 20S core pre-blocked with epoxomicin | inhibition, % at 20 µM | hit rate 0.59% among 360,000 | AID 588493;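 active = inhibition at 20 µM, scaled to each plate's controls, above about 33%, limit read from the data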
Rpn11 inh conf – Rpn11 inhibition confirmation, single concentration | shares compounds with Rpn11 inh | purified human 26S proteasome, Ub4-pepOG fluorescence polarization; proteasome pretreated with epoxomicin | inhibition, % at 20 µM | hit rate 29% among 1,900
MMP-2 counter – blocks human MMP-2, flagging nonselective RPN11 hits. recombinant MMP-2, FRET peptide cleavage fluorescence. AID 602330. hit rate 4% among 1,900. shares compounds with Rpn11 inh. inhibition, % at 20 µM;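 also: human MMP-2 activated beforehand with APMA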
Thrombin inh – counter-screen for RPN11 inhibitors: inhibition of bovine thrombin. shares compounds with Rpn11 inh. bovine thrombin cleavage of Ub4-pepOG, fluorescence polarization. inhibition, % at 20 µM. hit rate 13% among 1,900. AID 602333;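 active = mean inhibition at least 40% at 20 µM, or signal 3 deviations below plate average, so some actives read negative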
A number is an active result; - = inactive; . = not tested or not shown; + = active, no number. Rule as the data show it, unless noted: active = inhibition above about 40%; inactive = the rest.

SMILES	CSN deneddyl inh	HNF4A DNA FP	TPT1 inh	Rin1 Abl inh	Neddyl block	Rpn11 inh	Rpn11 inh conf	MMP-2 counter	Thrombin inh
COc1ccc(Cl)cc1N1C(=N)SCC1=O	-	-	-	-	-	-	.	.	.
COc1ccc(CCNC(=O)c2ccc(NC(=O)CC3SC(N4CCCCC4)=NC3=O)cc2)cc1 (stereo not drawn)	-	-	.	-	-	-	.	.	.
COC(=O)C1CC(=O)N(c2ccc(C)cc2)C1 (stereo not drawn)	-	-	-	-	-	-	.	.	.
COc1ccc(N2CCN(C(c3cc(OC)ccc3OC)c3nnnn3Cc3ccco3)CC2)cc1 (stereo not drawn)	-	-	-	-	-	30	-	-	-
O=C(CCN1C(=O)C2CC=CCC2C1=O)OCC(=O)c1ccc(F)cc1 (stereo not drawn)	-	-	.	-	-	-	.	.	.
Cc1nnc(C)c2c(C)n(-c3ccccc3)c(C)c12	-	-	.	-	-	-	.	.	.
Cc1cc(C)cc(NS(=O)(=O)c2cnc(Cl)c(Cl)c2)c1	-	40.3	-	-	-	52.3	-	-	-
O=C1N/C(=C/c2cccn2-c2ccccc2)C(=O)N1Cc1ccc(F)cc1	-	-	-	-	-	42	-	-	-
Cn1cc(S(=O)(=O)CC(=O)N2CCCc3ccccc32)c2ccccc21	-	-	-	-	-	70	-	-	-
Cn1c(=O)c2cc(NC(=O)Nc3cccnc3)ccc2n1Cc1ccc(Cl)cc1	-	-	.	-	.	46	-	-	-
O=C(CSc1ccccc1)NNC(=O)c1ccncc1	-	-	.	-	-	-	.	.	.
COc1ccc(NC(=O)c2ccc(NC(=O)c3cccnc3)cc2)cc1	-	-	.	-	-	-	.	.	.
COC(=O)CCC(=O)N1CCCC(N2CCN(c3ccc(OC)cc3)CC2)C1 (stereo not drawn)	-	-	-	-	-	55	-	-	-
COC(=O)c1sc(NC(=O)/C=C/c2ccccc2Cl)nc1C	-	47	-	-	.	55	-	-	-
Cc1ccccc1S(=O)(=O)c1c(C)cc(C)n(CC(C)C)c1=O	-	-	-	-	-	-	.	.	.
O=C(c1ccco1)N1CCN(c2ncnc3c(-c4ccccc4)nsc23)CC1	-	-	-	-	-	102	-	-	-
Cc1ccc(CS(=O)Cc2ccc(C(=O)NCc3cccs3)o2)cc1 (stereo not drawn)	-	-	-	-	-	64	-	-	-
Cc1cc(-n2c(C)cc(C(=O)COc3ccc(F)c(F)c3)c2C)no1	-	-	.	-	-	-	.	.	.
Cc1ccc(-c2nc3cnccn3c2Nc2ccc3c(c2)OCO3)cc1	-	-	-	-	-	-	.	.	.
CCn1ncc(Br)c1C(=O)Nc1cccc(C(C)=O)c1	-	-	-	-	-	-	.	.	.
COc1ccc(OC)c(NC(=O)c2cc(OC(C)=O)cc(C(=O)Nc3cc(OC)ccc3OC)c2)c1	-	-	-	-	-	-	.	.	.
Cc1cccc(-n2cnc(C(=O)N/N=C\c3ccc(Br)cc3)c2)n1	-	-	-	-	-	49.1	-	-	-
O=C(CC1CCCC1)N1CCN(S(=O)(=O)c2ccccc2)CC1	-	-	.	-	-	-	.	.	.
COc1cc(OC)cc(-c2nnc(Nc3nc4c(F)cccc4s3)o2)c1	-	-	-	-	.	114	76	-	-
Cc1c(NS(=O)(=O)c2cc(C(=O)OCC(=O)c3ccccc3F)ccc2Cl)c(=O)n(-c2ccccc2)n1C	-	-	.	-	-	-	.	.	.
SMILES	CSN deneddyl inh	HNF4A DNA FP	TPT1 inh	Rin1 Abl inh	Neddyl block	Rpn11 inh	Rpn11 inh conf	MMP-2 counter	Thrombin inh
CC(=O)N(C)C[C@@H]1Oc2ncc(C#Cc3ccc(F)cc3)cc2C(=O)N([C@@H](C)CO)C[C@H]1C	-	-	.	-	-	-	.	.	.
COc1ccc(/C=N/NC(=O)CNC(=O)COc2ccccc2)cc1	-	-	-	-	-	-	.	.	.
COc1ccc(C(=O)Nc2ccc(/C(C)=N/NC(=O)c3ccncc3)cc2)cc1	-	-	-	-	-	85	45	-	-
Cc1cc(NC(=O)COc2ccccc2C)ccc1NC(=O)c1ccco1	-	-	-	-	-	-	.	.	.
Brc1ccc(-c2nnc3ccc(N4CCN(c5ccccc5)CC4)nn23)cc1	-	-	-	-	-	62.3	-	-	-
CCN(CC)c1nc2cc(C)ccc2cc1/C=C(\C#N)C(N)=O	-	-	-	-	-	49	-	-	-
CCOc1ccc(N(CC(=O)NC2CCCC2)C(=O)CCC(=O)Nc2nc(C)cs2)cc1	-	-	-	-	-	-	.	.	.
Cc1cccc2c1c1ccc3c(c1n2C)C(=O)C=CC3=O	-	-	.	-	-	42.1	-	-	-
Cn1ccc2c(-c3ccc4c(c3)OCCO4)cc3c(c21)C1CCC3O1 (stereo not drawn)	-	-	.	-	.	-	.	.	.
CCOC(=O)c1ccccc1NC(=O)COC(=O)CCNS(=O)(=O)c1cccs1	-	-	.	-	-	-	.	.	.
O=C(N/N=C/c1cc([N+](=O)[O-])ccc1Cl)c1ccc2nc[nH]c2c1	-	-	-	-	-	69	-	-	-
CC(=O)Oc1ccc(-c2ccc(C(=O)NCCc3ccc(S(N)(=O)=O)cc3)cc2)cc1	-	-	-	-	-	48.5	-	-	-
COC(=O)c1ccccc1NC(=O)CCS(=O)(=O)c1ccc(Br)cc1	-	-	.	-	-	43.3	114.0	-	-
O=C(N/N=C/c1ccc(-c2ccc(S(=O)(=O)Nc3ncccn3)cc2)o1)c1cc2ccccc2cc1O	-	-	-	-	-	50	51	-	-
CC(=O)Nc1sc(C)c(C)c1C(=O)OC1CCOC1=O (stereo not drawn)	-	-	-	-	-	-	.	.	.
COc1cccc(/C=N/NC(=O)c2c(C)nc3ccc(Cl)cn23)c1O	-	-	-	-	-	51.5	-	-	-
CCCN(C(=O)CCNC(=O)c1ccc(Cl)cc1)c1c(N)n(Cc2ccccc2)c(=O)[nH]c1=O	-	-	.	-	-	-	.	.	.
Cc1cc(C)n2nc(N)c(N=Nc3ccc4c(c3)OCO4)c2n1	-	-	-	-	-	44	-	-	-
Cc1cc(C)cc(NC(=O)C(OC(=O)c2ccc(NC(=O)CC#N)cc2)c2ccccc2)c1 (stereo not drawn)	-	-	-	-	-	48.5	-	-	-
N=c1c(S(=O)(=O)c2ccccc2)cc2c(=O)n3ccccc3nc2n1C1CCCC1	-	-	-	-	-	78	-	-	-
CCOC(=O)c1nnc2cc(-c3ccc(Br)cc3)nn2c1C	-	-	-	-	-	-	.	.	.
COc1cc(-c2oc3cc(O)cc(O)c3c(=O)c2O[C@@H]2O[C@H](COC3O[C@@H](C)[C@H](O)[C@@H](O)[C@H]3O)[C@@H](O)[C@H](O)[C@H]2O)ccc1O (stereo partly drawn)	-	-	.	-	-	-	.	.	.
